Three molecules from publication PMC7115694 (European Journal of Medicinal Chemistry, 2010) can be followed below.

The term EC50 denotes the concentration needed to bring the measured effect to its halfway point.

What all share (assay type): cell-based
One data set deals with Staphylococcus aureus. The experiment in a line: MIC by tube dilution method. Particulars: observed, S. aureus, 37 °C 24 h.
The next data set has as its system Bacillus subtilis. The data set can be described thus: MIC by tube dilution method. Particulars: observed, B. subtilis, 37 °C 24 h. The essentials: (§1)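 Test compound is diluted in double strength nutrient broth (I.P.) by tube dilution, with ciprofloxacin as reference. Samples incubated at 37 °C for 24 h. MIC is the lowest concentration inhibiting microbial growth, transformed into pMIC for analysis.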

In another data set the test system is Escherichia coli. The experiment in a line: MIC by tube dilution method. Particulars: observed, E. coli, 37 °C 24 h. In short, it runs like this:
as §1

In another data set the test system is Candida albicans. The data set can be described thus: MIC by tube dilution method. Particulars: observed, C. albicans, 37 °C 48 h.
The test system of the next data set is Aspergillus niger. The data set can be described thus: MIC by tube dilution method. Particulars: observed, A. niger, 25 °C 7 d.
In data set [1] the test system is S. aureus, B. subtilis and E. coli. The experiment in a line: Average antibacterial activity. Particulars: average antibacterial activity (pMICsa + pMICbs + pMICec)/3.
The next data set relates to C. albicans and A. niger. The experiment in a line: Average antifungal activity. Particulars: average antifungal activity (pMICca + pMICan)/2.
In data set [2] the test system is S. aureus, B. subtilis, E. coli, C. albicans and A. niger. The experiment in a line: Average antimicrobial activity. Particulars: mean of five pMIC values.
The next data set deals with S. aureus. The experiment in a line: Minimum bactericidal concentration. Particulars: static when MBC 3-fold higher than MIC.
Another data set relates to B. subtilis. The experiment in a line: Minimum bactericidal concentration. Particulars: static when MBC 3-fold higher than MIC.
The test system of the next data set is Feline Herpes virus. The data set can be described thus: organism not typed.
A further data set has as its system Para-influenza-3 virus. The experiment in a line: organism not typed. Particulars: Vero, read-out: EC50 Para-influenza-3 virus.
The next data set has as its system Reovirus-1. The data set can be described thus: organism not typed. Particulars: Vero, read-out: EC50 Reovirus-1.
The next data set concerns HEL cells. The data set can be described thus: Cytotoxicity in uninfected cell cultures. Particulars: microscopically detectable alteration of cell morphology. The essentials: (§2)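 Uninfected cell cultures are exposed to serial dilutions of test compound in parallel with the virus cytopathicity assays. Cells are examined microscopically. Minimum cytotoxic concentration is the lowest concentration causing a microscopically detectable alteration of normal cell morphology.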

A further data set has as its system HeLa cells. The data set can be described thus: Cytotoxicity in uninfected cell cultures. Particulars: cell morphology. In short, it runs like this:
as §2

The subject of a further data set is Vero cells. The experiment in a line: Cytotoxicity in uninfected cell cultures. Particulars: cell morphology. The essentials:
as §2

A further data set concerns Coxsackie virus B4. The data set can be described thus: microbe, parasite or virus in culture. Particulars: Enterovirus B, B4, HeLa, read-out: EC50 Coxsackie virus B4 visual CPE score.
The test system of another data set is Sindbis virus. The data set can be described thus: microbe, parasite or virus in culture. Particulars: Vero, read-out: EC50 Sindbis virus.
The next data set concerns Punta Toro virus. The data set can be described thus: microbe, parasite or virus in culture. Particulars: Vero, read-out: EC50 Punta Toro virus.
In data set [3] the test system is Feline Corona virus (FIPV). Particulars: CRFK cell cultures, MTS assay. On the technique in general: Tetrazolium dyes change colour on reduction, which living cells bring about.

Take `CCCCC(=O)n1c(-c2ccc(S(=O)(=O)O)cc2)nc2ccccc21` [Compound 17]: the pMICsa in the data set with Staphylococcus aureus came out at 1.76. Also, the pMICbs with Bacillus subtilis was determined as 1.76. The pMICec in the data set on Escherichia coli is listed as 1.76. For the same molecule, in the data set on Candida albicans, the pMICca is 1.46. The molecule also registered a pMICan in the data set on Aspergillus niger of 1.16. Further, in [1], the pMICab is 1.76. The pMICaf with C. albicans and A. niger turned out to be 1.31. The molecule further registered a pMICam in [2] of 1.58. Moreover, the “bacteriostatic/bactericidal action against S. aureus” value in the data set on S. aureus is “active bacteriocidal agents”. Further, the “bacteriostatic/bactericidal action against B. subtilis” value in the data set on B. subtilis is given as “active bacteriocidal agents”. The EC50 is over 100 µg/mL with Feline Herpes virus (CRFK, read-out: EC50 Feline Corona Virus); over 100 µg/mL in the data set with Para-influenza-3 virus; over 100 µg/mL in the data set on Reovirus-1. In addition, the Minimum cytotoxic concentration with HEL cells and in the data set with Vero cells was over 100 µg/mL in each case. In addition, the “Cytotoxicity Minimum cytotoxic concentration” value in the data set on HeLa cells is over 100 µg/mL.
Regarding `Nc1ncnc2c1ncn2C[C@H](O)CO` [(S)-DHPA], the EC50 in the data set on Coxsackie virus B4, in the data set on Para-influenza-3 virus, in the data set on Reovirus-1, in the data set on Sindbis virus and with Punta Toro virus was over 250 µM throughout. Besides, the “Cytotoxicity Minimum cytotoxic concentration” value in the data set with HeLa cells was over 250 µM. In addition, the Minimum cytotoxic concentration in the data set with Vero cells was over 250 µM.

B1: UDA (protein, UniProt P11218 24-372, looked up)
Lectin/endochitinase 1: QRCGSQGGGGTCPALWCCSIWGWCGDSEPYCGRTCENKCWSGERSDHRCGAAVGNPPCGQDRCCSVHGWCGGGNDYCSGSKCQYRCSSSVRGPRVALSGNSTANSIGNVVVTEPLFDQMFSHRKDCPSQGFYSYHSFLVAAESFPAFGTIGDVATRKREVAAFLAHISQATSGERSDVENPHAWGLCHINTTTVTENDFCTSSDWPCAAGKKYSPRGPIQLTHNFNYGLAGQAIGEDLIQNPDLVEKDPIISFKTALWFWMSQHDNKPSCHDIVLNANSAANRIPNKGVIGNIISRAFGHDDFAVRSSSIGFYKRYCDMLGVSYGHDLKYWFDNTPSSEFQRIQMRVAA
Consider B1, for which the “EC50 Feline Herpes Virus (FIPV)” value in data set [3] was found to be 1.5 µg/mL. Further, in the data set on Feline Herpes virus (CRFK cell cultures, MTS assay), the “EC50 Feline Corona Virus” value stood at 0.4 µg/mL.
